Test results from ChEMBL document CHEMBL1138852, “Arylpiperazinylalkylpyridazinones and analogues as potent and orally active antinociceptive agents: synthesis and studies on mechanism of action” (J Med Chem, 2006).
Where “and” joins values, the source holds several entries; their conditions need not be identical. Equal values may be shown once. Calls of active or inactive are those of the source.

What was measured:
Mus musculus [1] = assay: Antinociceptive activity in Swiss Albino mouse at 20 mg/kg, po by writhing test measured as number of writhes; format: functional
Method in brief: (§1)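 Drugs dosed orally 30 min before test, in saline or 1% CMC suspension; yohimbine arm included. 0.6% acetic acid (10 mL/kg) injected i.p., and abdominal constrictions counted for 10 min from 5 min after injection. Values are means of at least two experiments, compared with CMC-treated mice.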

Mus musculus [2] = assay: Antagonist effect on compound A-induced antinociception in Swiss Albino mouse at 10 mg/kg, ip; format: functional; settings: route intraperitoneal
Method in brief: (§2)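 Mice given antagonist i.p. (yohimbine 3 mg/kg, BRL-44408 1 mg/kg, ARC-239 10 mg/kg) plus compound A 1 mg/kg s.c., or antagonist plus vehicle. Abdominal constriction test: 0.6% acetic acid (10 mL/kg) i.p., stretching movements counted for 10 min beginning 5 min after injection. Groups of 10-15 mice, compared with saline/CMC controls.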

Mus musculus [3] = assay: Antinociceptive activity in Swiss Albino mouse at 20 mg/kg, po by hot plate assay measured as licking latency; format: functional; set-up: unit: s
Method in brief: (§3)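 Oral dosing in saline or 1% CMC. Mice placed on a surface held at 52.5 ± 0.1 °C; paw-licking latency (s) timed before treatment and at intervals up to 60 min afterwards. Mice with pretest latency below 12 or above 18 s were excluded. Cutoff 45 s.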

Mus musculus [4] = assay: Antinociceptive activity in Swiss Albino mouse at 20 mg/kg, po by writhing test measured as number of writhes in presence of yohimbine; format: functional; method in brief: as §1
Mus musculus [5] = assay: Antinociceptive activity in Swiss Albino mouse at 5 mg/kg, po by writhing test measured as number of writhes; format: functional; method in brief: as §1
Mus musculus [6] = assay: Antinociceptive activity in Swiss Albino mouse at 3 mg/kg, po by writhing test measured as number of writhes in presence of yohimbine; format: functional
Mus musculus [7] = assay: Antinociceptive activity in Swiss Albino mouse at 3 mg/kg, po by hot plate assay measured as licking latency; format: functional; method in brief: as §3
Mus musculus [8] = assay: Antinociceptive activity in Swiss Albino mouse at 3 mg/kg, ip by abdominal constriction assay; format: functional, Abdomen; settings: route intraperitoneal
Method in brief: (§4)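 Acetic acid writhing in mice: 0.6% acetic acid at 10 mL/kg i.p., with stretching movements counted over 10 min starting 5 min after injection. Compound A 1 mg/kg s.c. or antagonists i.p. Drugs in 0.9% saline or dispersed in 1% carboxymethylcellulose. Groups of 10-15 mice, compared against saline/CMC controls.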

Mus musculus [9] = assay: Antagonist effect on compound A-induced antinociception in Swiss Albino mouse at 3 mg/kg, ip; format: functional; settings: route intraperitoneal; method in brief: as §2
Mus musculus [10] = assay: Antinociceptive activity in Swiss Albino mouse at 30 mg/kg, po by writhing test measured as number of writhes; format: functional; method in brief: as §1
Mus musculus [11] = assay: Antinociceptive activity in Swiss Albino mouse at 30 mg/kg, po by hot plate assay measured as licking latency; format: functional; method in brief: as §3
Mus musculus [12] = assay: Antinociceptive activity in Swiss Albino mouse at 1 mg/kg, ip by abdominal constriction assay; format: functional, Abdomen; settings: route intraperitoneal; method in brief: as §4
Mus musculus [13] = assay: Antagonist effect on compound A-induced antinociception in Swiss Albino mouse at 1 mg/kg, ip; format: functional; settings: route intraperitoneal; method in brief: as §2
Mus musculus [14] = assay: Antinociceptive activity in Swiss Albino mouse at 10 mg/kg, po by writhing test measured as number of writhes; format: functional; method in brief: as §1
Mus musculus [15] = assay: Antinociceptive activity in Swiss Albino mouse at 1 mg/kg, sc by abdominal constriction assay; format: functional, Abdomen; settings: route subcutaneous; method in brief: as §4
Mus musculus [16] = species on record: Mus musculus; assay: Impairment in mouse rotarod test; format: functional, organism-based
[17] = molecular target: T1, Alpha-2A adrenergic receptor (Rattus norvegicus, UniProt P22909); assay: Binding affinity to adrenergic alpha-2A receptor in Sprague-Dawley rat cortical membranes
T1 sequence (P22909 whole entry): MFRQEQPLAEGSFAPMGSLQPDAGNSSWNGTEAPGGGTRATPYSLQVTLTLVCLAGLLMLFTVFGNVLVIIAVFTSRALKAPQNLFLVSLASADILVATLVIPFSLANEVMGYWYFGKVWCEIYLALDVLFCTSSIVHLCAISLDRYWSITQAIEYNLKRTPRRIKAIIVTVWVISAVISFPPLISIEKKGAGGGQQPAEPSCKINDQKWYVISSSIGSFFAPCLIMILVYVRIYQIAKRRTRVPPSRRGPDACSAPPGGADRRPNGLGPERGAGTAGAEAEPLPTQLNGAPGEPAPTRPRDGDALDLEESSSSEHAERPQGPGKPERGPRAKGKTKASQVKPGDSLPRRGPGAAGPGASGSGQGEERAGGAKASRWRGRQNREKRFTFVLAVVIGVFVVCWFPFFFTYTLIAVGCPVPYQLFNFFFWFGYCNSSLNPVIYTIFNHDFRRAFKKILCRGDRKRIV

Cerebral cortex = assay: Increase in noradrenaline release in Sprague-Dawley rat cortical membranes; format: functional
[18] = molecular target: Norepinephrine transporter (Rattus norvegicus, UniProt Q9WTR4); assay: Inhibition of [3H]noradrenaline uptake in Sprague-Dawley rat brain synaptosomes; format: functional, subcellular
Method in brief: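 Rat frontal cortex synaptosomes prepared on a sucrose gradient and resuspended in Krebs-type buffer, pH 7.4, with 0.01 mM pargyline. Preincubated 5 min at 37 °C with or without drug, then [3H]-NE added for 6 min. Samples filtered and counted. Active uptake taken as accumulation at 37 °C minus accumulation at 0 °C.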

Chain of Norepinephrine transporter (Q9WTR4 whole entry): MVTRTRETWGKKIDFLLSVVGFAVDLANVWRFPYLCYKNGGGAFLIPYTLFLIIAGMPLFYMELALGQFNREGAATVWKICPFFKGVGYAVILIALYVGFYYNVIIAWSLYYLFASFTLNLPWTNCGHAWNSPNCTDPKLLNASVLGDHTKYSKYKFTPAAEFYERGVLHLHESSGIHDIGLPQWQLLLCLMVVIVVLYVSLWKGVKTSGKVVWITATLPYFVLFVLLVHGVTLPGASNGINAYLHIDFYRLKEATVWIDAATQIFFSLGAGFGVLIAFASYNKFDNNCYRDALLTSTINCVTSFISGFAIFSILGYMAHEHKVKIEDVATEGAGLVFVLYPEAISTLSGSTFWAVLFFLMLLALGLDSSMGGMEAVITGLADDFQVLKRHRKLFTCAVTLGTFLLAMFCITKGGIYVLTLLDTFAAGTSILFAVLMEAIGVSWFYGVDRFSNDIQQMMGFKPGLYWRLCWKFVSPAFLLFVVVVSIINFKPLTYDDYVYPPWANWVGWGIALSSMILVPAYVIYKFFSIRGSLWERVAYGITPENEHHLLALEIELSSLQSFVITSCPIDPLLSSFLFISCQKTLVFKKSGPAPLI

**Q.** Which Activity (Mus musculus [1]) does the source give for `Cc1nn(CCCN2CCN(c3cccc(Cl)c3)CC2)c(=O)c2nn(-c3ccccc3)c(C)c12` here?
**A.** 10.3

**Q.** With `COc1ccccc1N1CCN(CCN2C(=O)c3ccccc3C(C)(C)C2=O)CC1` as the molecule, how does the Activity (Mus musculus [2]) read?
**A.** 9.6

**Q.** For `O=C1c2ccccc2C(=O)N1CCCN1CCN(c2cccc(Cl)c2)CC1`, which Activity (Mus musculus [1]) is on record?
**A.** 34.9

**Q.** And the Activity (Mus musculus [3])?
**A.** 16.2

**Q.** Which Activity (Mus musculus [1]) does the source give for `Cc1noc2c(-c3ccccc3)nn(CCN3CCN(c4cccc(Cl)c4)CC3)c(=O)c12` here?
**A.** 23.6

**Q.** What about the Activity (Mus musculus [4]) of the same molecule?
**A.** 37.2

**Q.** What about the Activity (Mus musculus [3]) of the same molecule?
**A.** 15.4

**Q.** With `Cc1noc2c(-c3ccccc3N)nn(CCCN3CCN(c4cccc(Cl)c4)CC3)c(=O)c12` as the molecule, how does the Activity (Mus musculus [1]) read?
**A.** 28

**Q.** What about the Activity (Mus musculus [3]) of the same molecule?
**A.** 16.5

**Q.** Which Activity (Mus musculus [5]) does the source give for `Cc1noc2cnn(CCCCN3CCN(c4cccc(Cl)c4)CC3)c(=O)c12` here?
**A.** 27.2

**Q.** Which results are given for `O=c1c2ccccc2cnn1CCCN1CCN(c2cccc(Cl)c2)CC1`?
**A.** Activity (Mus musculus [1]): 8.2; Activity (Mus musculus [4]): 31.8; Activity (Mus musculus [3]; 20 mg/kg): 28 and 83%

**Q.** Which Activity (Mus musculus [6]) does the source give for `COC(=O)[C@@H]1[C@H]2C[C@H]3c4[nH]c5ccccc5c4CCN3C[C@@H]2CC[C@@H]1O` [YOHIMBINE] here?
**A.** 35.9

**Q.** And the Activity (Mus musculus [7])?
**A.** 15.8

**Q.** What about the Activity (Mus musculus [8]) of the same molecule?
**A.** 28.5

**Q.** And the Activity (Mus musculus [9])?
**A.** 27.8

**Q.** `Cc1noc2c(-c3ccccc3[N+](=O)[O-])nn(CCCN3CCN(c4cccc(Cl)c4)CC3)c(=O)c12` was tested. Which Activity (Mus musculus [1]) did it give?
**A.** 31.7

**Q.** Which Activity (Mus musculus [1]) does the source give for `O=C1c2ccccc2C(=O)N1CCCN1CCN(c2ccc(F)cc2)CC1` here?
**A.** 19.4

**Q.** And the Activity (Mus musculus [3])?
**A.** 36.5

**Q.** Which Activity (Mus musculus [1]) does the source give for `Cc1noc2cnn(CCCN3CCN(c4cccc(Cl)c4)CC3)c(=O)c12` here?
**A.** 11.9

**Q.** And the Activity (Mus musculus [4])?
**A.** 27.4

**Q.** And the Activity (Mus musculus [3])?
**A.** 27.7

**Q.** How did the Activity (Mus musculus [1]) turn out when `Cc1noc2c(-c3ccccc3)nn(CCC(=O)N3CCN(c4cccc(Cl)c4)CC3)c(=O)c12` was run?
**A.** 22.1

**Q.** What about the Activity (Mus musculus [4]) of the same molecule?
**A.** 41.3

**Q.** Which results are given for `Cc1noc2c(-c3ccccc3)nn(CCCN3CCN(c4ccccn4)CC3)c(=O)c12`?
**A.** Activity (Mus musculus [10]): 30.2; Activity (Mus musculus [11]): 15.1

**Q.** For `Cc1cc(C)c2c(-c3ccccc3)nn(CCCN3CCN(c4cccc(Cl)c4)CC3)c(=O)c2n1`, which Activity (Mus musculus [1]) is on record?
**A.** 18

**Q.** Which Activity (Mus musculus [1]) does the source give for `Cc1noc2c(-c3ccccc3)nnc(SCCCN3CCN(c4ccc(F)cc4)CC3)c12` here?
**A.** 28.6

**Q.** With `CC1c2ccccc2CN1CC1=NCCN1` (centres undefined) as the molecule, how does the Activity (Mus musculus [12]) read?
**A.** 32.9

**Q.** What about the Activity (Mus musculus [13]) of the same molecule?
**A.** 33.4

**Q.** With `CC(CN1CCN(c2cccc(Cl)c2)CC1)Cn1ncc2ccccc2c1=O` (centres undefined) as the molecule, how does the Activity (Mus musculus [1]) read?
**A.** 36.7

**Q.** Which Activity (Mus musculus [14]) does the source give for `N#Cc1cccc(N2CCN(CCCn3ncc4ccccc4c3=O)CC2)c1` here?
**A.** 17.2

**Q.** For `Cc1noc2c(-c3ccc([N+](=O)[O-])cc3)nn(CCCN3CCN(c4cccc(Cl)c4)CC3)c(=O)c12`, which Activity (Mus musculus [1]) is on record?
**A.** 26.8

**Q.** `O=c1c2ccccc2cnn1CCCN1CCN(c2ccc(Cl)cc2)CC1` was tested. Which Activity (Mus musculus [1]) did it give?
**A.** 23.9

**Q.** Which Activity (Mus musculus [1]) does the source give for `Cc1noc2c(-c3ccccc3)nn(CC(C)CN3CCN(c4cccc(Cl)c4)CC3)c(=O)c12` (centres undefined) here?
**A.** 35.5

**Q.** For `CCOC(=O)CCn1nc(-c2ccccc2)c2onc(C)c2c1=O`, which Activity (Mus musculus [1]) is on record?
**A.** 32.7

**Q.** And the Activity (Mus musculus [3])?
**A.** 17.4

**Q.** With `Cc1noc2c(-c3ccccc3)nn(CCCN3CCN(c4cccc(Cl)c4)CC3)c(=O)c12` as the molecule, how does the Activity (Mus musculus [15]) read?
**A.** 11.6

**Q.** What about the Activity (Mus musculus [16]) of the same molecule?
**A.** inactive

**Q.** What about the Ki [17] of the same molecule?
**A.** > 1000 nM

**Q.** And the Activity (Cerebral cortex)?
**A.** Dose-dependent effect

**Q.** What about the IC50 [18] of the same molecule?
**A.** 130 nM

**Q.** Which Activity (Mus musculus [1]) does the source give for `Cc1onc2c(=O)n(CCCN3CCN(c4cccc(Cl)c4)CC3)nc(-c3cccs3)c12` here?
**A.** 16.2

**Q.** Which Activity (Mus musculus [1]) does the source give for `Cc1noc2c(-c3ccccc3)nn(CCCN3CCN(c4ccc(Cl)cc4)CC3)c(=O)c12` here?
**A.** 27.1

**Q.** Which results are given for `Cc1noc2c(-c3ccccc3)nn(CCCN3CCN(c4ccc(F)cc4)CC3)c(=O)c12`?
**A.** Activity (Mus musculus [10]): 39.2; Activity (Mus musculus [11]): 17.6

**Q.** Which Activity (Mus musculus [1]) does the source give for `Cc1noc2c(-c3ccccc3)nn(CCCCN3CCN(c4cccc(Cl)c4)CC3)c(=O)c12` here?
**A.** 30.6

**Q.** With `O=c1c2ccccc2cnn1CCCCN1CCN(c2cccc(Cl)c2)CC1` as the molecule, how does the Activity (Mus musculus [1]) read?
**A.** 28.5

**Q.** `O=C1c2ccccc2C(=O)N1CCN1CCN(c2ccc(F)cc2)CC1` was tested. Which Activity (Mus musculus [1]) did it give?
**A.** 22.6

**Q.** What about the Activity (Mus musculus [4]) of the same molecule?
**A.** 37.9

**Q.** Which Activity (Mus musculus [1]) does the source give for `Cc1noc2c(-c3ccccc3)nn(CCC(=O)N3CCN(c4ccc(Cl)cc4)CC3)c(=O)c12` here?
**A.** 23.5

**Q.** And the Activity (Mus musculus [4])?
**A.** 45.4

**Q.** What about the Activity (Mus musculus [3]) of the same molecule?
**A.** 17.2
